Experimental data from ChEMBL document CHEMBL5620421, “2,6-Disubstituted 7-(naphthalen-2-ylmethyl)-7H-purines as a new class of potent antitubercular agents inhibiting DprE1” (Eur J Med Chem, 2023).
Values after ≈ are worked out from the molar mass of the structure shown. Active and inactive are the calls of the source. No cut-off for these calls is given here.

Key:
[1] = system: Mycobacterium tuberculosis; test: Antitubercular activity against Mycobacterium tuberculosis CNCTC My 331/88 (H37Rv) assessed as inhibition of bacterial growth measured after 14 days of incubation by Sulas semisynthetic medium based assay; type: functional; conditions: 336 h, time 14 day
Outline: (§1)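 Micromethod MIC in Sula's semisynthetic medium. MIC is the lowest concentration inhibiting >99% of the mycobacterial population. Isoniazid was the standard drug.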

[2] = system: Mycobacterium tuberculosis; test: Antitubercular activity against Mycobacterium tuberculosis CNCTC My 331/88 (H37Rv) assessed as inhibition of bacterial growth measured after 21 days of incubation by Sulas semisynthetic medium based assay; type: functional; conditions: 504 h, time 21 day; outline: as §1
Mycobacterium avium [3] = test: Antitubercular activity against Mycobacterium avium CNCTC My 330/88 assessed as inhibition of bacterial growth measured after 14 days of incubation by Sulas semisynthetic medium based assay; type: functional; conditions: CNCTC My 330/88, 336 h, time 14 day
Outline: (§2)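 M. avium was tested by the micromethod in Sula's semisynthetic medium. Compounds in DMSO at 1000 to 0.5 μmol/L. Incubation at 37 °C, read at 14 and 21 days. MIC is the lowest concentration giving >99% growth inhibition.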

Mycobacterium avium [4] = test: Antitubercular activity against Mycobacterium avium CNCTC My 330/88 assessed as inhibition of bacterial growth measured after 21 days of incubation by Sulas semisynthetic medium based assay; type: functional; conditions: CNCTC My 330/88, 504 h, time 21 day; outline: as §2
Mycobacterium kansasii [5] = test: Antitubercular activity against Mycobacterium kansasii CNCTC My 235/80 assessed as inhibition of bacterial growth measured after 7 days of incubation by Sulas semisynthetic medium based assay; type: functional; conditions: CNCTC My 235/80, 168 h, time 7 day
Outline: (§3)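 Micromethod in Sula's semisynthetic medium. MIC is the lowest concentration inhibiting >99% of the mycobacterial population. Isoniazid was the standard.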

Mycobacterium kansasii [6] = test: Antitubercular activity against Mycobacterium kansasii CNCTC My 235/80 assessed as inhibition of bacterial growth measured after 14 days of incubation by Sulas semisynthetic medium based assay; type: functional; conditions: CNCTC My 235/80, 336 h, time 14 day; outline: as §3
Mycobacterium kansasii [7] = test: Antitubercular activity against Mycobacterium kansasii CNCTC My 235/80 assessed as inhibition of bacterial growth measured after 21 days of incubation by Sulas semisynthetic medium based assay; type: functional; conditions: CNCTC My 235/80, 504 h, time 21 day; outline: as §3
Staphylococcus aureus [8] = test: Antibacterial activity against Staphylococcus aureus C1947 assessed as inhibition of bacterial growth incubated for 24 to 48 hrs by microdilution broth method; type: functional, organism-based; conditions: time 24-48 hrs
Outline: (§4)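 Clinical isolates kept at –70 °C and subcultured twice on Mueller-Hinton agar, using the second subculture. Broth microdilution in Mueller-Hinton broth at pH 7.4 with two-fold serial compound dilutions and DMSO ≤1% final. Inoculum was 10 μL of a 1.5 × 10⁸ CFU/mL suspension. Incubated at 36 °C ± 1 °C and read at 24 h and 48 h. MIC taken as 95% growth inhibition.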

Staphylococcus aureus [9] = test: Antibacterial activity against methicilin-resistant Staphylococcus aureus C1923 assessed as inhibition of bacterial growth incubated for 24 to 48 hrs by microdilution broth method; type: functional, organism-based; conditions: time 24-48 hrs
Outline: (§5)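 Clinical isolates, stored at −70 °C, were passaged twice on Mueller-Hinton agar. Broth microdilution in Mueller-Hinton broth, pH 7.4, with twofold serial dilutions. DMSO was at most 1% final. Inoculum 1.5 × 10⁸ CFU/mL suspension. MIC is 95% growth inhibition, read after 24 and 48 h at 36 °C.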

[10] = system: Staphylococcus epidermidis; test: Antibacterial activity against Staphylococcus epidermidis C1936 assessed as inhibition of bacterial growth incubated for 24 to 48 hrs by microdilution broth method; type: functional, organism-based; conditions: time 24-48 hrs; outline: as §4
Enterococcus faecium = test: Antibacterial activity against vancomycin-resistant Enterococcus faecium assessed as inhibition of bacterial growth incubated for 24 to 48 hrs by microdilution broth method; type: functional, organism-based; conditions: time 24-48 hrs; outline: as §5
Escherichia coli = test: Antibacterial activity against Escherichia coli A1235 assessed as inhibition of bacterial growth incubated for 24 to 48 hrs by microdilution broth method; type: functional, organism-based; conditions: time 24-48 hrs; outline: as §4
Klebsiella pneumoniae [11] = test: Antibacterial activity against ESBL negative Klebsiella pneumoniae C1950 assessed as inhibition of bacterial growth incubated for 24 to 48 hrs by microdilution broth method; type: functional, organism-based; conditions: time 24-48 hrs; outline: as §4
Klebsiella pneumoniae [12] = test: Antibacterial activity against ESBL positive Klebsiella pneumoniae C1914 assessed as inhibition of bacterial growth incubated for 24 to 48 hrs by microdilution broth method; type: functional, organism-based; conditions: time 24-48 hrs; outline: as §4
Pseudomonas aeruginosa = test: Antibacterial activity against multidrug-resistant Pseudomonas aeruginosa A1245 assessed as inhibition of bacterial growth incubated for 24 to 48 hrs by microdilution broth method; type: functional, organism-based; conditions: time 24-48 hrs; outline: as §5
HepG2 = test: Cytotoxicity against human HepG2 cells incubated for 24 hrs by MTT assay; type: functional, cell-based; conditions: HepG2, 24 h
Outline: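 HepG2 cells in DMEM with 10% FBS, seeded at 15 × 10³ cells/well and attached overnight. Exposed for 24 h to serial dilutions prepared from DMSO stocks, final DMSO ≤1%. Then given fresh medium with 0.5 mg/mL MTT for 1 h at 37 °C. Formazan dissolved in DMSO and read at 570 nm. IC50 from 4-parameter nonlinear regression; three independent experiments in triplicate, mean ± SD.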

[13] = Selectivity index, ratio of IC50 for cytotoxicity against human HepG2 cells by MTT assay to MIC99 for antitubercular activity against Mycobacterium tuberculosis CNCTC My 331/88 (H37Rv) assessed as inhibition of bacterial growth measured after 14 days of incubation; type: functional; conditions: time 14 day
Outline: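 HepG2 cells, 15 × 10³/well, were attached overnight and exposed 24 h to serial dilutions (DMSO ≤1%). Read by MTT at 0.5 mg/mL for 1 h and 570 nm. IC50 from 4-parameter regression, three independent experiments in triplicate. SI is HepG2 IC50 divided by H37Rv MIC99.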

SMILES	MIC99 [1] [µM]	MIC99 [2] [µM]	MIC99 (Mycobacterium avium [3]) [µM]	MIC99 (Mycobacterium avium [4]) [µM]	MIC99 (Mycobacterium kansasii [5]) [µM]	MIC99 (Mycobacterium kansasii [6]) [µM]	MIC99 (Mycobacterium kansasii [7]) [µM]	Activity (Staphylococcus aureus [8])	Activity (Staphylococcus aureus [9])	Activity [10]	Activity (Enterococcus faecium)	Activity (Escherichia coli)	Activity (Klebsiella pneumoniae [11])	Activity (Klebsiella pneumoniae [12])	Activity (Pseudomonas aeruginosa)	IC50 (HepG2) [µM]	Selectivity Index [13]
CCN(CC)c1nc2ncn(Cc3ccc4ccccc4c3)c2c(=O)[nH]1	> 500	> 500	> 500	> 500	> 500	> 500	> 500	inactive	inactive	inactive	inactive	inactive	inactive	inactive	inactive		
CCSc1nc(N2CCOCC2)nc2ncn(Cc3ccc4ccccc4c3)c12	4 (≈ 1.62 µg/mL)	4 (≈ 1.62 µg/mL)	> 500	> 500	32 (≈ 13 µg/mL)	64 (≈ 26 µg/mL)	125 (≈ 50.7 µg/mL)	inactive	inactive	inactive	inactive	inactive	inactive	inactive	inactive	64.2	16.1
O=c1[nH]c(N2CCOCC2)nc2ncn(Cc3ccc(Cl)c(Cl)c3)c12	16 (≈ 6.08 µg/mL)	32 (≈ 12.2 µg/mL)	> 500	> 500	> 500	> 500	> 500	inactive	inactive	inactive	inactive	inactive	inactive	inactive	inactive	> 125	>7.8
CSc1nc(N2CCOCC2)nc2ncn(Cc3ccc4ccccc4c3)c12	8 (≈ 3.13 µg/mL)	8 (≈ 3.13 µg/mL)	> 500	> 500	32 (≈ 12.5 µg/mL)	64 (≈ 25.1 µg/mL)	64 (≈ 25.1 µg/mL)	inactive	inactive	inactive	inactive	inactive	inactive	inactive	inactive	42.4	5.3
CCNc1nc(N2CCOCC2)nc2ncn(Cc3ccc4ccccc4n3)c12	4 (≈ 1.56 µg/mL)	8 (≈ 3.12 µg/mL)	> 250	> 250	64 (≈ 24.9 µg/mL)	64 (≈ 24.9 µg/mL)	64 (≈ 24.9 µg/mL)	inactive	inactive	inactive	inactive	inactive	inactive	inactive	inactive	96.4	24.08
CC(C)c1ccc(Cn2cnc3nc(N4CCOCC4)[nH]c(=O)c32)cc1	16 (≈ 5.65 µg/mL)	32 (≈ 11.3 µg/mL)	> 500	> 500	> 500	> 500	> 500	inactive	inactive	inactive	inactive	inactive	inactive	inactive	inactive	> 125	>7.8
CN(C)c1nc(N2CCOCC2)nc2ncn(Cc3ccc4ccccc4c3)c12	8 (≈ 3.11 µg/mL)	16 (≈ 6.22 µg/mL)	500 (≈ 194 µg/mL)	500 (≈ 194 µg/mL)	32 (≈ 12.4 µg/mL)	64 (≈ 24.9 µg/mL)	125 (≈ 48.6 µg/mL)	inactive	inactive	inactive	inactive	inactive	inactive	inactive	inactive	55.9	6.99
c1ccc2cc(Cn3cnc4nc(N5CCOCC5)nc(NC5CCCCC5)c43)ccc2c1	32 (≈ 14.2 µg/mL)	64 (≈ 28.3 µg/mL)	> 500	> 500	64 (≈ 28.3 µg/mL)	125 (≈ 55.3 µg/mL)	250 (≈ 111 µg/mL)	inactive	inactive	inactive	inactive	inactive	inactive	inactive	inactive	18.9	0.59
Clc1nc(N2CCOCC2)nc2ncn(Cc3ccc4ccccc4c3)c12	16 (≈ 6.08 µg/mL)	16 (≈ 6.08 µg/mL)	> 500	> 500	16 (≈ 6.08 µg/mL)	32 (≈ 12.2 µg/mL)	64 (≈ 24.3 µg/mL)	inactive	inactive	inactive	inactive	inactive	inactive	inactive	inactive	65.6	4.09
CN(c1nc2ncn(Cc3ccc4ccccc4c3)c2c(=O)[nH]1)C1CC1	16 (≈ 5.53 µg/mL)	16 (≈ 5.53 µg/mL)	> 500	> 500	125 (≈ 43.2 µg/mL)	250 (≈ 86.4 µg/mL)	500 (≈ 173 µg/mL)	inactive	inactive	inactive	inactive	inactive	inactive	inactive	inactive	> 125	>7.8
CNc1nc(N2CCOCC2)nc2ncn(Cc3ccc4ccccc4c3)c12	4 (≈ 1.5 µg/mL)	4 (≈ 1.5 µg/mL)	> 500	> 500	8 (≈ 3 µg/mL)	8 (≈ 3 µg/mL)	8 (≈ 3 µg/mL)	inactive	inactive	inactive	inactive	inactive	inactive	inactive	inactive	58.8	14.7
CCNc1nc(N2CCOCC2)nc2ncn(Cc3ccc4cc(F)ccc4c3)c12	4 (≈ 1.63 µg/mL)	8 (≈ 3.25 µg/mL)	> 500	> 500	16 (≈ 6.5 µg/mL)	16 (≈ 6.5 µg/mL)	16 (≈ 6.5 µg/mL)	inactive	inactive	inactive	inactive	inactive	inactive	inactive	inactive	40.7	10.18
